# A selection: hits, their analogues and other compounds. The true share with any hit is near 2.9%.
# HTRA1 inhibitor – inhibitors of human serine peptidase HTRA1; inhibition, % at 5.96 µM; 0.5% of 340,000 active; Q92743; recombinant HTRA1, FP-rhodamine activity-based probe, fluorescence polarization; in the data active means inhibition above about 36%;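 further: 0% = enzyme with DMSO and 100% = wells lacking enzyme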
# mABHD4 FP – inhibits mouse alpha/beta hydrolase domain 4; purified mABHD4, FP-Rh probe fluorescence polarization; inhibition, % at 8.92 µM; 0.54% of 370,000 active; AID 720543;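 active means inhibition exceeding the mean over every tested compound plus 3 SD, cut at about 30% in these data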;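 further: 0% = plate median of compound wells and 100% = S159A mutant with DMSO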
#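 Material: mouse ABHD4 enzyme, wild type; Benchmarks: S159A mutant high control, sample median low control; Buffer or medium: HEPES pH 7.0, NaCl, Pluronic buffer; Signal: fluorescence polarization; Read-out: percent inhibition of probe binding, normalized to plate controls; Timing: pre-incubation 45 min, probe exposure 60 min, at 25 °C; Dosing: 8.92 µM, single dose.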
# SIAE primary – blocks human sialic acid acetylesterase; inhibition, % at 9.66 µM; SIAE FP-Rh probe binding, fluorescence polarization; Q9HAT2; AID 1053197; 0.69% of 370,000 active;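 active means inhibition above a cutoff: mean of compounds within the control limits plus 3 SD of those, cut at about 17% in these data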;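 further: 0% = plate median of compound wells and 100% = probe without SIAE protein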
# Target sequence (Q9HAT2 whole entry, looked up): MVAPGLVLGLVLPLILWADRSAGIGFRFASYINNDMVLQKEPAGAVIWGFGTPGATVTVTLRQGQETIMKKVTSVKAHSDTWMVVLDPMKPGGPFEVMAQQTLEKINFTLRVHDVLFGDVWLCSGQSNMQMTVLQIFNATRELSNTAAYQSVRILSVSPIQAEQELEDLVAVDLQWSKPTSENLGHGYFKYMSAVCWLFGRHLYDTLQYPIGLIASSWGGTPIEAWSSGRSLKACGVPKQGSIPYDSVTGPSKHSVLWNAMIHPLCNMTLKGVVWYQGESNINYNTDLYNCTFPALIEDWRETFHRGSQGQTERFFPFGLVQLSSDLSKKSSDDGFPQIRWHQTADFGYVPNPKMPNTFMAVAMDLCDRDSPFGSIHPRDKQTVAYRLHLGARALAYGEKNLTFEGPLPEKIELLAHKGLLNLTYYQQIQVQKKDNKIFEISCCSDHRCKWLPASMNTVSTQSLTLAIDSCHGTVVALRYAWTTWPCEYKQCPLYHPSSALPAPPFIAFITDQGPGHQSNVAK
# PRMT1 FP inh – PRMT1 (human) inhibition, primary screen. Q99873. recombinant PRMT1, activity-based probe fluorescence polarization. inhibition, % at 2.79 µM. 1.3% of 370,000 active;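 active means inhibition above about 21% made by adding two undisclosed values, limit read from the data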
# TCR-CD3 inh – blocks the human TCR-CD3 interaction; inhibition, % at 9.4 µM; TAMRA-labeled TCR probe fluorescence, biochemical; 0.37% of 360,000 active; in the data active means inhibition above about 19%;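 further: recombinant mutant TCR 2C K166C tagged with TAMRA read by polarization; 0% = receptor in buffer alone and 100% = receptor with positive control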
# ATG4B inh – inhibitors of human ATG4B cysteine protease; ATG4B cleavage of LC3-PLA2, NBD-HPC fluorescence, 1 h; inhibition, % at 8.33 µM; 0.51% of 340,000 active; AID 504462; in the data active means inhibition above about 40%
# ATG4B confirm – confirmation of human ATG4B inhibitors; inhibition, % at 8.33 µM; shares compounds with ATG4B inh; 92% of 320 active; AID 504757; ATG4B protease fluorescent substrate cleavage assay; in the data active means inhibition above about 39%
# PLA2 counter – PLA2 (human) inhibition in ATG4B counter-screen; inhibition, % at 8.33 µM; 66% of 1,600 active; purified PLA2, NBD-C6-HPC fluorescence, 45 min; shares compounds with ATG4B inh; in the data active means inhibition above about 50%
# HTRA1 conf – HTRA1 (human) inhibition, confirmation; shares compounds with HTRA1 inhibitor; recombinant HTRA1, FP-rhodamine activity-based probe, fluorescence polarization; inhibition, % at 5.96 µM; 66% of 1,600 active; AID 540248;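 active means mean inhibition over three repeats above a set limit taken from the earlier primary screen, cut at about 37% in these data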;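 further: 0% = HTRA1 with DMSO and 100% = wells lacking HTRA1; inhibitors block probe binding so polarization drops and inhibition rises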
# PRMT1 confirm – confirmation of human PRMT1 inhibitors | shares compounds with PRMT1 FP inh | recombinant His-PRMT1, activity-based probe fluorescence polarization | inhibition, % at 2.79 µM | 42% of 3,300 active | AID 687036;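 active means mean inhibition across replicates above the hit cutoff derived for the earlier primary screen, cut at about 22% in these data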
# mABHD4 conf – confirmation of mouse ABHD4 inhibitors; shares compounds with mABHD4 FP; purified mABHD4, FP-Rh probe fluorescence polarization; inhibition, % at 8.92 µM; 55% of 1,800 active; AID 720658;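 active means mean inhibition across replicates above the hit cutoff set in the primary screen, cut at about 30% in these data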;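 further: 0% = wild-type ABHD4 with DMSO and 100% = catalytically dead S159A mutant with DMSO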
# An asterisk follows results filed as active; / = not tested or not shown.
SMILES,HTRA1 inhibitor,mABHD4 FP,SIAE primary,PRMT1 FP inh,TCR-CD3 inh,ATG4B inh,PLA2 counter,others
CC[C@@H]1C[C@H]2CC[C@H](O2)[C@H](C)C(=O)O[C@@H](C)C[C@@H]2CC[C@@H](O2)[C@@H](C)C(=O)O[C@H](C)C[C@H]2CC[C@H](O2)[C@H](C)C(=O)O[C@@H](C)C[C@@H]2CC[C@@H](O2)[C@@H](C)C(=O)O1,/,-3,10,-1,2,/,/,
CCOC(=O)C1=C(C)N(C)C2(C)CC1c1ccccc1O2 (configuration not stated),1,0,3,-3,1,48*,26,
O=C(NC1CN2CCC1CC2)c1cc(-c2ccc(Cl)cc2)nc2ccccc12 (configuration not stated),/,8,4,-2,/,/,/,
Cc1ccc(-c2nn(Cc3ccccc3)cc2C=O)cc1,-15,-17,-9,-3,-5,48*,59*,
Cc1ccc(-c2nn(Cc3ccccc3)cc2C(=O)O)cc1,1,0,3,-1,0,-3,/,
CC12CC(c3ccccc3O1)C(C(=O)OCc1ccccc1)C(=O)N2 (configuration not stated),-6,2,10,0,-4,-3,/,
CCCCCn1c(=O)c(C(=O)Nc2ccccc2N)c(O)c2ccccc21,10,2,1,-3,5,8,/,
Cc1ccc(CN2C3CCCC2CC(NC(=S)NCc2ccccc2)C3)cc1 (configuration not stated),-11,-6,10,-1,6,43*,40,ATG4B confirm=67*
Clc1ccccc1N1CCN(Cc2ccc3c(c2)OCO3)CC1,-6,13,6,0,3,23,/,
CC(c1ccccc1)n1cc(C(=O)NC2CCCC2)nn1 (configuration not stated),/,-2,-2,0,/,/,/,
Cc1ccc(Cn2cc(C=O)c(-c3ccc(F)cc3)n2)cc1,-27,-9,2,4,-1,10,/,
Clc1ccccc1CN1CCN(c2ccccc2Cl)CC1,-9,0,10,2,1,46*,47,ATG4B confirm=70*
CN(C)[C@@H]1C(=O)C(C(N)=O)=C(O)[C@@]2(O)C(=O)C3=C(O)c4c(O)ccc(Cl)c4[C@@](C)(O)C3C[C@@H]12 (some centres not stated),40*,60*,11,27*,12,80*,13,ATG4B confirm=47*;HTRA1 conf=17;PRMT1 confirm=8;mABHD4 conf=25
CCCCn1c(=O)c(C(=O)Nc2ccccc2N)c(O)c2ccccc21,40*,3,-11,4,-9,-1,/,HTRA1 conf=20
O=c1[nH]c(=S)n(C2CC2)c(O)c1/C=N/Nc1ccccc1,-4,-14,-1,19,-16,7,/,
Cc1ccc2c(c1Cl)NC(C(=O)O)C1CC(Sc3ccccc3[N+](=O)[O-])C(Cl)C21 (configuration not stated),43*,/,/,/,/,28,/,HTRA1 conf=41*
CCOC(=O)CC[C@@H]1CC[C@]2(CCCN(Cc3ccncc3)C2)O1,/,7,5,2,/,/,/,
Cc1ccc(-c2nn(Cc3ccccc3)cc2C=O)cc1C,-32,-4,2,1,-4,61*,78*,
O=c1[nH]c(=S)n(C2CC2)c(O)c1/C=N/Nc1cccc2ccccc12,41*,27,11,13,-4,1,/,HTRA1 conf=22
CC(C)(C)n1nnnc1C1CN=C(c2ccccc2)c2cc(Cl)ccc2N1 (configuration not stated),/,6,-3,-3,/,/,/,

# Assay outcomes (PubChem)
